Screening data from PubChem BioAssay.
The list is not random: actives were taken first. Their share in the collection is about 2.1%.
Runt-SMMHC FRET: inhibitors of RUNX1 Runt–CBFb-SMMHC binding, primary screen, biochemical, FRET, Cerulean-Runt, Venus-CBFb-SMMHC, uHTS; Runt-related transcription factor 1 (Homo sapiens) + Core-binding factor subunit beta …; Cerulean-Runt/Venus-CBFb-SMMHC FRET ratio 530/480, 1 h; inhibition, % at 20 µM; 220,000 compounds, 0.74% hits;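 active = mean inhibition across duplicate retests at 20 µM reaching about 50%, limit read from the data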;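 note: inhibitors lower the FRET ratio by blocking Runt binding to CBFb-SMMHC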
KLK7 zymogen act: proKLK7 zymogen activators, primary screen, biochemical, fluorescence intensity; Kallikrein-7 (Homo sapiens), P49862; purified proKLK7, EDANS-DABCYL substrate fluorescence; 100% is mature enzyme control, 0% vehicle; activation, % at 7 µM; 370,000 compounds, 0.9% hits;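 active = activation above the mean of all tested compounds plus 3 SD, computed per campaign excluding outliers beyond control limits, cut at about 13% in these data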
Target sequence (P49862 whole entry, looked up): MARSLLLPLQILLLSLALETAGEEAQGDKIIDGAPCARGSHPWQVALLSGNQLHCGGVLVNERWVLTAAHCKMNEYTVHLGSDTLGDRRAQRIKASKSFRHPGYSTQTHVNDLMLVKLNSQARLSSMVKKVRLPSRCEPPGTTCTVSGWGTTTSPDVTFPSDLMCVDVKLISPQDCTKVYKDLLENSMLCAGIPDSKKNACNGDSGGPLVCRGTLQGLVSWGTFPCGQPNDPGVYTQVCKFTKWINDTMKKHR
RanGTP-Impb inh: inhibitors of RanGTP-importin-beta interaction, primary screen, biochemical, FRET, CFP-Ran, YFP-importin-beta, homogeneous; Ran GTPase (GTP-bound) - importin-beta complex; inhibition, % (no concentration beside the values); 300,000 compounds, 1.1% hits; cell-free CFP-Ran/YFP-importin-beta FRET ratio; AID 2216, 2009;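 active = more than half of the replicate wells show a fall in the fluorescence ratio signal beyond about 16%, limit read from the data, passing the limit was not always enough; inconclusive = exactly half of the replicate wells pass the set limit; inactive = fewer than half of replicates pass the limit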
MEX-5 binding: MEX-5 zinc finger RNA-binding disruptors – biochemical, C. elegans, fluorescence polarization, MLPCN library, primary screen. Zinc finger protein mex-5 (Caenorhabditis elegans), Q9XUB2. MEX-5/FITC-TCR2 RNA binding; active compounds read low. activity score (negative = inhibition of binding), % at 10 µM. 300,000 compounds, 0.38% hits. AID 1832, 2009;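 active = inhibition past about -25% in most replicates, and total fluorescence under double the plate's negative control median, limit read from the data; inconclusive = replicates evenly split on the limit, or fluorescence at least double controls; inactive = too little inhibition in most replicates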
Runt-CBFb FRET: inhibitors of RUNX1 Runt–CBFb binding, primary screen, biochemical, FRET, Cerulean-Runt, Venus-CBFb, uHTS. inhibition, % at 20 µM. Runt-related transcription factor 1 (Homo sapiens) + Core-binding factor subunit beta …. AID 1496, 2009. 220,000 compounds, 0.46% hits. Cerulean-Runt/Venus-CBFb FRET ratio 530/480, 1 h;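 active = inhibition over about 50% at 20 µM in the single-dose screen, limit read from the data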
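Buffer or medium: Tris pH 7.5 buffer with BSA. Assay system: Cerulean-labeled Runt domain protein. Amount: each fluorescent fusion protein 100 nM. Read-out basis: loss of energy transfer signal. Incubation: 1 h compound exposure, room temperature. Probe or stimulus: Venus-CBFb binding partner, 100 nM. Detection: FRET, excitation 422 nm, emission at 530 and 480 nm.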
RUNX1 CBFb TR: inhibitors of RUNX1 Runt–CBFb binding, biochemical, TR-FRET. shares compounds with Runt-CBFb FRET. TR-FRET RUNX1 Runt domain-CBFb binding. inhibition, % at 20 µM. 480 compounds, 20% hits. AID 1502, 2009; in the data active = inhibition above about 40%
YIC counter: YIC intramolecular FRET probe signal interference, dose response, counter-screen for RanGTP-importin-beta inhibitor project, biochemical, fluorescence FRET. IC50, µM. shares compounds with RanGTP-Impb inh. Purified YIC probe, intramolecular FRET ratio YFP/CFP. 1,000 compounds, 40% hits;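 active = fitted half-maximal inhibitory concentration no more than tenfold above the top dose tested; inconclusive = flat fit with 30 to 70% activity, or poor fit; inactive = half-maximal concentration beyond tenfold above the top dose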
Of the large screens only hits and unclear results are named; the others gave an inactive call (follow-up assays come after a bar, where shown).

CCCn1c(=N)c(C(=O)NCc2ccc3c(c2)OCO3)cc2c(=O)n3cccc(C)c3nc21	Runt-SMMHC FRET 99, RanGTP-Impb inh 40, Runt-CBFb FRET 71 | RUNX1 CBFb TR inactive | YIC counter 15
CCCCC(CC)Cn1c2nc3ccccc3nc2c2c(=N)oc(C)nc21 (configuration not stated)	none (no result: KLK7 zymogen act)
O=C1NC(=S)S/C1=C1\Sc2ccccc2N1CCCS(=O)(=O)O	Runt-SMMHC FRET 123, RanGTP-Impb inh 27, Runt-CBFb FRET 88 | RUNX1 CBFb TR inactive | YIC counter 15
O=C(Nc1nc2ncccn2c1-c1ccc(F)cc1)C1CC1	none (no result: Runt-SMMHC FRET, RanGTP-Impb inh, MEX-5 binding, Runt-CBFb FRET)
COc1ccc(C(=O)c2cc3ccc(O)cc3oc2=O)cc1	Runt-SMMHC FRET 88, RanGTP-Impb inh 48, Runt-CBFb FRET 88 | RUNX1 CBFb TR inactive | YIC counter 15
CCN(C)C1CN(Cc2cn(Cc3cccc(Cl)c3)nn2)S(=O)(=O)C1 (configuration not stated)	none (no result: Runt-SMMHC FRET, RanGTP-Impb inh, MEX-5 binding, Runt-CBFb FRET)
Cc1ccc(C(=O)O)cc1-c1ccc(C=C2C(=O)c3ccccc3C2=O)o1	none
Cc1nc2[nH]c(=O)c3c(n2n1)NC1=C(C(=O)CC(C)(C)C1)C3c1ccc(F)cc1 (configuration not stated)	Runt-SMMHC FRET 100, RanGTP-Impb inh 35, Runt-CBFb FRET 80 | RUNX1 CBFb TR inactive | YIC counter 4.1
